Measured values pooled from the literature.
BCHE: Cholinesterase (BCHE, Equus caballus, UniProt P81908)
MAP2K3: Dual specificity mitogen-activated protein kinase kinase 3 (MAP2K3, Homo sapiens, UniProt P46734)

Compound	target	test	conditions	measurement	result
COc1cccc(CN2CCC(CN3Cc4cc(OC)c(OC)cc4C3=O)CC2)n1	BCHE	enzyme activity, inhibitor, Ellman	1 µM	inhibition	-2%
Cn1cc(-c2cccc(N3CCc4c(sc5c4CC(C)(C)C5)C3=O)c2CO)cc(Nc2ccncn2)c1=O	MAP2K3	enzyme activity, inhibitor	1 µM	inhibition	2%
Cc1nn(C)cc1-c1nc2c(N3CCN(Cc4ccc(Cl)cc4)CC3)c(Cl)cnc2[nH]1	Mitogen-activated protein kinase kinase kinase 6 (MAP3K6, Homo sapiens, UniProt O95382)	binding, competition with immobilised ligand	1 µM	remaining binding	100%
O=c1ccc2ccc3occc3c2o1	Aldehyde dehydrogenase, dimeric NADP-preferring (ALDH3A1, Homo sapiens, UniProt P30838)	enzyme activity, inhibitor, absorbance	10 µM	activity vs control	28.3%
COc1ncccc1-c1cnn2ccc(N3CCN(C(=O)OC(C)C)CC3)nc12	MAP2K3	binding, competition with immobilised ligand	1 µM	remaining binding	80%
COc1cc2c(cc1OC)C(=O)N(CC1CCN(Cc3cccc(C#N)c3)CC1)C2	BCHE	enzyme activity, inhibitor, Ellman	1 µM	inhibition	15.6%
Nc1ncc(-c2nc(N3CCOCC3)nc(N3CCOCC3)n2)c(C(F)F)n1	MAP2K3	binding, competition with immobilised ligand	10 µM	remaining binding	78%
C#Cc1n[nH]c2c(-c3cn([C@@H](C)c4ccccn4)c(=O)[nH]c3=O)cc(F)cc12	BDNF/NT-3 growth factors receptor (NTRK2, Homo sapiens, UniProt Q16620)	enzyme activity, inhibitor	0.1 µM	inhibition	3.7%
COc1cc2c(cc1OC)C(=O)N(CC1CCN(Cc3ccccc3)CC1)C2	BCHE	enzyme activity, inhibitor, Ellman	1 µM	inhibition	-4.8%
CCN(CC)CCCC[C@H](NC(=O)[C@H](CC(C)C)NC(=O)[C@H](C)NC(=O)[C@H](Cc1ccccc1)NC(=O)c1ccc(C(C)(C)C)cc1)C(=O)N[C@@H](CO)C(=O)OC	Transcription initiation factor TFIID subunit 1-like, BD2 (TAF1L, Homo sapiens, UniProt Q8IZX4)	thermal stability, DSF	25 µM	ΔTm	0.72 °C
